Source: ChEMBL document CHEMBL4017535 (J Med Chem, 2017)

Columns and labels:
MX1 = assay: Antiproliferative activity against human MX1 cells after 72 hrs by Cell Titer Glo assay; format: functional, cell-based; details: MX1, 72 h
Liver [1] = assay: Unbound intrinsic clearance in human liver microsomes at 10 uM preincubated for 5 mins followed by NADPH addition measured after 60 mins by HPLC-UV-MS analysis; format: ADME, microsome; details: 1 h
[2] = target: T1, Bromodomain-containing protein 4 (Homo sapiens, UniProt O60885); assay: Binding affinity to human N-terminal His6-tagged BRD4 BD1-BD2 (K57 to K550 residues) after 1 hr using alexa-647 conjugated probe by TR-FRET assay
[3] = target: T1, Bromodomain-containing protein 4; assay: Inhibition of BRD4 in human H1299 cells assessed as decrease in HPV LCR-E2-EP400-mediated transcriptional repression after 24 hrs by Bright-Glo luciferase reporter gene assay; format: cell-based
[4] = Permeability in MDCK cells; format: ADME, cell-based, Canis lupus familiaris; details: dog, read-out: permeability
Liver [5] = assay: Unbound intrinsic clearance in rat liver microsomes at 10 uM preincubated for 5 mins followed by NADPH addition measured after 60 mins by HPLC-UV-MS analysis; format: ADME, microsome; details: 1 h
Liver [6] = assay: Unbound intrinsic clearance in mouse liver microsomes; format: ADME, microsome
Method in brief: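 Liver microsome stability is expressed as unbound intrinsic clearance, Cl_int,u, in L/hr/kg. Dextromethorphan served as the in-house low-clearance reference control and verapamil as the high-clearance reference control.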

| SMILES | EC50 (MX1) [nM] | CL free (Liver [1]) [mL/min/kg] | Ki [2] [nM] | EC50 [3] [nM] | Papp [4] [×10⁻⁶ cm/s] | CL free (Liver [5]) [mL/min/kg] | CL free (Liver [6]) [mL/min/kg] |
| --- | --- | --- | --- | --- | --- | --- | --- |
| Cc1sc2c(c1C)C(c1ccc(Cl)cc1)=N[C@@H](CC(=O)OC(C)(C)C)c1nnc(C)n1-2 | 254 |  |  |  |  |  |  |
| Cn1cc(-c2cc(NS(C)(=O)=O)ccc2OC2CCOCC2)c2cc[nH]c2c1=O | 72 | < 30 | 68 | 90 | 1.7 | 233 | < 90 |
| CCS(=O)(=O)Nc1ccc(Oc2ccc(Cl)cc2)c(-c2cn(C)c(=O)c3[nH]ccc23)c1 | 22 | < 96.7 | 3.4 | 17 | 21 | 200 | 900 |
| Cn1cc(-c2cc(NS(C)(=O)=O)ccc2Oc2ccccc2C(F)(F)F)c2cc[nH]c2c1=O | 83 | 533 | 6.4 | 76 | 7.8 | 250 | 1350 |
| COc1ccc2c(c1)[C@]13CCCC[C@@H]1[C@H](C2)N(C)CC3 [DEXTROMETHORPHAN] |  | 123 |  |  |  |  |  |
| Cn1cc(-c2ccccc2Oc2ccccc2)ccc1=O | 4800 |  | 890 | 4100 |  |  |  |
| Cn1cc(-c2cc(NS(C)(=O)=O)ccc2Oc2ccc(F)cc2Cl)c2cc[nH]c2c1=O | 27 | 233 | 3.1 | 35 | 11 | 317 | 850 |
| Cn1cc(-c2cc(NS(C)(=O)=O)ccc2Oc2cccnc2)c2cc[nH]c2c1=O | 34 | 86.7 | 6.3 | 67 | 3 | 350 | 533 |
| Cn1cc(-c2cc(NS(C)(=O)=O)ccc2OCc2ccccc2)c2cc[nH]c2c1=O | 110 | 122 | 68 | 120 | 24 | 567 | 900 |
| CCS(=O)(=O)Nc1ccc(OC2CCC(N(C)C)CC2)c(-c2cn(C)c(=O)c3[nH]ccc23)c1 (stereo not given) | 86 | < 26.7 | 26 | 270 | 2.7 | < 45 | 125 |
| Cn1cc(-c2cc(NS(C)(=O)=O)ccc2OC2CCCCC2)c2cc[nH]c2c1=O | 14 | 450 | 3.7 | 18 | 23 | 1600 | 3670 |
| CCS(=O)(=O)Nc1ccc(Oc2ccc(C(F)(F)F)cc2)c(-c2cn(C)c(=O)c3[nH]ccc23)c1 | 30 | 128 | 9 | 65 | 11 | 583 | 2830 |
| CN(C)S(=O)(=O)Nc1ccc(Oc2ccccc2)c(-c2cn(C)c(=O)c3[nH]ccc23)c1 | 65 | 233 | 2.9 | 43 | 19 | 4000 | 2330 |
| Cn1cc(-c2cc(S(N)(=O)=O)ccc2Oc2ccccc2)c2cc[nH]c2c1=O | 56 | < 43.3 | 3.6 | 39 | 22 | 1320 | 517 |
| COCCc1ccc(OCC(O)CNC(C)C)cc1 (stereo not given) [METOPROLOL] |  |  |  |  | 36 |  |  |
| CCS(=O)(=O)Nc1ccc(Oc2cncnc2)c(-c2cn(C)c(=O)c3[nH]ccc23)c1 | 130 | < 33.3 | 32 | 170 | 1 | 48.3 | 233 |
| Cn1cc(-c2cc(S(C)(=O)=O)ccc2Oc2ccccc2)c2cc[nH]c2c1=O | 52 | 91.7 | 5.8 | 50 | 24 | 1080 | 383 |
| CCS(=O)(=O)Nc1ccc(Oc2ccc(C#N)cc2)c(-c2cn(C)c(=O)c3[nH]ccc23)c1 | 17 | 41.7 | 9.4 | 48 | 11 | 81.7 | < 108 |
| Cn1cc(-c2cc(NS(=O)(=O)CC(F)(F)F)ccc2Oc2ccccc2)c2cc[nH]c2c1=O | 31 | 46.7 | 4.4 | 22 | 16 | 1270 | 650 |
| CCS(=O)(=O)Nc1ccc(OC2CCN(C)CC2)c(-c2cn(C)c(=O)c3[nH]ccc23)c1 | 210 | < 28.3 | 430 | 880 | 0.55 | 80 | < 85 |
| CCS(=O)(=O)Nc1ccc(OCC(C)(C)C)c(-c2cn(C)c(=O)c3[nH]ccc23)c1 | 77 | 283 | 38 | 79 | 43 | 433 | 1030 |
| Cn1cc(-c2cc(NS(C)(=O)=O)cnc2Oc2ccccc2)c2cc[nH]c2c1=O | 46 | 63.3 | 4.1 | 88 | 6 | 600 | < 93.3 |
| CCS(=O)(=O)Nc1ccc(Oc2ccccc2)c(-c2cn(C)c(=O)c3[nH]ccc23)c1 | 14 | < 45 | 1.5 | 8.1 | 22 | 3330 | 917 |
| Cc1cc(-c2ccccc2Oc2ccccc2)c[nH]c1=O | 2400 |  | 1700 | 2300 |  |  |  |
| Cn1cc(-c2ccccc2Oc2ccccc2)c2cc[nH]c2c1=O | 550 | 1670 | 48 | 480 | 31 | 40000 | 93300 |
| Cn1cc(-c2ccccc2Oc2ccccc2)cc(N)c1=O | > 5000 |  | 3000 | 8500 |  |  |  |
| CC(=O)Nc1ccc(Oc2ccccc2)c(-c2cn(C)c(=O)c3[nH]ccc23)c1 | 46 | 113 | 9.8 | 26 | 28 | 767 | 3500 |
| CCS(=O)(=O)Nc1ccc(Oc2c(F)cc(F)cc2F)c(-c2cn(C)c(=O)c3[nH]ccc23)c1 | 7.9 | 102 | 12 | 19 | 21 | 233 | 900 |
| Cn1cc(-c2cc(C(N)=O)ccc2Oc2ccccc2)c2cc[nH]c2c1=O | 120 | 48.3 | 14 | 71 | 14 | 550 | 450 |
| Cn1cc(-c2cc(NS(C)(=O)=O)ccc2OC2CCC(F)(F)CC2)c2cc[nH]c2c1=O | 19 | < 38.3 | 19 | 20 | 12 | 200 | 717 |
